In the library only some 3.3% were active in any assay of this set; here they are far more common.
5HT1a ag: 5-HT1a (human) receptor agonism; P08908; AID 567; hit rate 0.56% among 65,000; CHO 5-HT1a Ga15 NFAT-bla reporter, FRET ratio; 0% basal, 100% maximal reference agonist; activation, % at 10 µM;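 active = activation above the screen-wide mean activation plus 3 SD, cut at about 19% in these data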;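 also: 0% = DMSO wells and 100% = 5-CT at EC100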
5HT1E antag: antagonists of human 5-HT1E serotonin receptor | P28566 | CHO 5-HT1E Ga15 NFAT-bla reporter, FRET, antagonist | inhibition, % at 6 µM | hit rate 0.99% among 65,000;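 active = inhibition above a set limit, the mean inhibition across every tested compound plus 3 SD, cut at about 29% in these data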;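 also: signal is the 460 over 535 nm emission ratio of beta-lactamase substrate; 0% = agonist plus DMSO wells and 100% = wells without agonist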
Target sequence (P28566 whole entry, looked up): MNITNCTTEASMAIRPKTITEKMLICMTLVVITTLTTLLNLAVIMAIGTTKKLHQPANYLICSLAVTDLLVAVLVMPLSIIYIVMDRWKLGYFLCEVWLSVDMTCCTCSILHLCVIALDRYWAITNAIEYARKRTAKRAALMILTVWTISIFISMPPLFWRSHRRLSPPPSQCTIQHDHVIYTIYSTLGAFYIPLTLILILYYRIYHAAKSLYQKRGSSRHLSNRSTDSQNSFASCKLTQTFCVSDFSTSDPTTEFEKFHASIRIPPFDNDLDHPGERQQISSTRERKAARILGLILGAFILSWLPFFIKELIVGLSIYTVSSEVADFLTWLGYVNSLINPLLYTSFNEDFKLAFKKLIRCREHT
HTR1E agonist: 5-HT1E (human) receptor agonism; P28566; CHO 5-HT1E Ga15 NFAT-bla reporter, FRET; 0% DMSO wells, 100% control agonist wells; activation, % at 6 µM; hit rate 0.69% among 65,000;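 active = activation above a set limit, the screen-wide mean activation plus 3 SD, cut at about 8.5% in these data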;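 also: 100% = positive control agonist at 1 µM giving full maximal response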
5-HT1A blocker: antagonists of human 5-HT1a serotonin receptor; P08908; CHO 5-HT1a Ga15 NFAT-bla reporter, antagonist mode; inhibition, % at 10 µM; hit rate 0.68% among 62,000;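 active = inhibition above the mean of all tested compounds plus 3 SD, cut at about 43% in these data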;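 also: receptor stimulated by 5-CT agonist at 100 nM near EC80; beta-lactamase reporter measured by ratiometric fluorescence of a cleavable substrate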
Jurkat viability: reduces viability or proliferation of Jurkat cells; Jurkat E6.1 viability, ATP luminescence, 48 h; inhibition, % at 4 µM; hit rate 1.2% among 56,000;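 active = inhibition above the mean inhibition of all tested compounds plus 3 SD, cut at about 28% in these data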
HEK293 NFkB inh: lowers PMA/ionomycin-induced NF-kB signal in HEK293 cells; inhibition, % at 3 µM; hit rate 0.21% among 62,000; HEK-293 NF-kB luciferase reporter, luminescence;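 active = inhibition above the mean of all tested compounds plus 3 SD, cut at about 40% in these data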;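 also: 0% = stimulated DMSO wells and 100% = 10 µM reference inhibitor 5653914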
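Material: HEK-293 cells with stable firefly luciferase reporter driven by four HIV NF-kB elements / Also added: PMA plus ionomycin mix as NF-kB-activating stimulus / Compound dosing: 3 µM once, 0.30% DMSO / Times: 1 h pretreatment, 16 h stimulation, 37 °C / Signal: luminescence / Evaluation: per-plate % inhibition versus controls / Benchmarks: DMSO and 10 µM reference inhibitor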
Active calls of the source: *.

For Cc1cccc(NC(=O)CCNS(=O)(=O)c2cccc3nsnc23)c1 the results were 5HT1a ag 0.1, 5HT1E antag -6.1, HTR1E agonist 38.2*, 5-HT1A blocker -5.2 and HEK293 NFkB inh 8.9.
COc1nc(OC)nc(N2CCC(C(=O)Nc3cccc4ccccc34)CC2)n1 was read as 5HT1a ag -3.5, 5HT1E antag 8.3, HTR1E agonist 0.0, 5-HT1A blocker 9.8, Jurkat viability -0.3 and HEK293 NFkB inh 3.3.
For COc1ccc(OCC(O)Cn2c(=N)n(Cc3ccccc3)c3ccccc32)cc1 (configuration not stated) the results were 5HT1a ag -3.4, 5HT1E antag 11.7, HTR1E agonist -1.7, 5-HT1A blocker 47.5*, Jurkat viability 11.8 and HEK293 NFkB inh 21.6.
`CCCC(=O)NC(c1ccco1)c1cc(Cl)c2cccnc2c1O` (configuration not stated) gave 5HT1a ag -5.0, 5HT1E antag 5.2, HTR1E agonist -1.3, 5-HT1A blocker 28.7, Jurkat viability 28.6 and HEK293 NFkB inh 15.0.
Cc1noc(C)c1CSc1nc2ccccc2nc1NS(=O)(=O)c1ccc(Cl)cc1 was read as 5HT1a ag -2.4, 5HT1E antag 9.5, HTR1E agonist 0.4, 5-HT1A blocker 11.3, Jurkat viability 76.1* and HEK293 NFkB inh 24.1.
CCOc1ccc(OCC)c(NC(=O)c2ccc(CNc3c(N4CCOCC4)c(=O)c3=O)cc2)c1 was read as 5HT1a ag -2.1, 5HT1E antag -0.4, HTR1E agonist -0.1, 5-HT1A blocker -3.9, Jurkat viability -7.6 and HEK293 NFkB inh 3.9.
`O=S(=O)(Nc1ccc(-c2nc3cccnc3s2)cc1)c1cccs1` gave 5HT1a ag 7.1, 5HT1E antag -8.4, HTR1E agonist 3.6, 5-HT1A blocker -15.6, Jurkat viability 0.9 and HEK293 NFkB inh 7.5.
Cc1cc(C)n(-c2ccc(C(=O)Nc3ccc(S(=O)(=O)NCc4ccco4)cc3)cc2)n1 was read as 5HT1a ag 1.9, 5HT1E antag -1.1, HTR1E agonist 1.0, 5-HT1A blocker 2.3, Jurkat viability 64.9* and HEK293 NFkB inh 28.1.
For CCc1ccc(NS(=O)(=O)c2cccs2)cc1 the results were 5HT1a ag -1.6, 5HT1E antag -8.6, HTR1E agonist -0.5, 5-HT1A blocker 15.8, Jurkat viability 1.9 and HEK293 NFkB inh 7.0.
For Cc1cccc(C)c1OCC(O)Cn1ccnc1C (configuration not stated) the results were 5HT1a ag 0.5, 5HT1E antag 5.3, HTR1E agonist -0.7, 5-HT1A blocker 4.2, Jurkat viability 1.9 and HEK293 NFkB inh 3.4.
`c1ccc(Cn2nnc3c(N4CCc5ccccc5C4)ncnc32)cc1` gave 5HT1a ag 95.5*, 5HT1E antag 4.1, HTR1E agonist 0.5, 5-HT1A blocker -6.9, Jurkat viability -1.3 and HEK293 NFkB inh -0.7.
`c1ccc(CN(CC2=NCCN2)c2ccccc2)cc1` gave 5HT1a ag -0.1, 5HT1E antag 2.8 and HTR1E agonist 0.2.
CCOC(=O)c1nc(S(C)(=O)=O)ncc1N1CCOCC1 was read as 5HT1a ag -2.2, 5HT1E antag -4.0, HTR1E agonist 1.0, 5-HT1A blocker 0.4, Jurkat viability -6.4 and HEK293 NFkB inh -0.5.
Cc1cccc(C)c1OCC(O)CN (configuration not stated) was read as 5HT1a ag -4.0, 5HT1E antag 3.3, HTR1E agonist 23.9*, 5-HT1A blocker -2.7, Jurkat viability 0.9 and HEK293 NFkB inh 8.5.
`COc1ccc(NC(C)=O)cc1NC(=O)CCn1c(=O)sc2ccccc21` gave 5HT1a ag -0.2, 5HT1E antag -2.5, HTR1E agonist 0.3, 5-HT1A blocker 4.4, Jurkat viability 9.1 and HEK293 NFkB inh -4.5.
For COC(=O)CS(=O)(=O)c1nnc([C@H](Cc2ccccc2)NC(=O)OC(C)(C)C)o1 the results were 5HT1a ag -6.7, 5HT1E antag 29.4*, HTR1E agonist -0.3, 5-HT1A blocker 33.4, Jurkat viability 8.6 and HEK293 NFkB inh 12.5.
`C=CCSc1nnc(NC(=O)c2cccc(S(=O)(=O)N3CCOCC3)c2)s1` gave 5HT1a ag 0.0, 5HT1E antag 10.2, HTR1E agonist -0.6, 5-HT1A blocker 8.6, Jurkat viability 9.0 and HEK293 NFkB inh 7.3.
`CC1CCCCN1C(=O)CSc1nnc(-c2c[nH]c3ccccc23)o1` (configuration not stated) gave 5HT1a ag 3.6, 5HT1E antag -3.2, HTR1E agonist 23.4*, 5-HT1A blocker -13.8, Jurkat viability -7.8 and HEK293 NFkB inh -7.6.
For C=CCn1c(O)c(C2=c3ccccc3=NC2=O)sc1=Nc1ccc(O)cc1 the results were 5HT1a ag -9.6, 5HT1E antag 11.7, HTR1E agonist 0.4, 5-HT1A blocker 55.0*, Jurkat viability 0.0 and HEK293 NFkB inh 20.7.
Screening COc1ccccc1-c1cc(C(F)(F)F)nc(S(=O)(=O)CCCC(=O)NC(C)C)n1 returned 5HT1a ag -1.3, 5HT1E antag 48.0*, HTR1E agonist 4.6, 5-HT1A blocker 39.8, Jurkat viability -0.3 and HEK293 NFkB inh 20.6.
Screening COc1ccc(CN2CCCC2C(=O)Nc2ccc(OC)c(OC)c2)cc1OC (configuration not stated) returned 5HT1a ag 0.2, 5HT1E antag 21.0, HTR1E agonist 0.1, 5-HT1A blocker 2.6, Jurkat viability 8.8 and HEK293 NFkB inh -5.1.
For OCCN1CCN(c2ncnc3c2sc2nc(N4CCOCC4)c4c(c23)CCC4)CC1 the results were 5HT1a ag 1.2, 5HT1E antag 15.8, HTR1E agonist 1.7, 5-HT1A blocker -18.9 and HEK293 NFkB inh 17.2.
O=C(NC1CCCC1)C1C2C=CC3(CN(Cc4cccs4)C(=O)C13)O2 (configuration not stated) was read as 5HT1a ag 1.2, 5HT1E antag 0.1, HTR1E agonist 1.7, 5-HT1A blocker -5.0, Jurkat viability -10.3 and HEK293 NFkB inh -3.3.
For COCCCNC(=O)c1c(N)n(/N=C/c2cccs2)c2nc3ccccc3nc12 the results were 5HT1a ag 86.5*, 5HT1E antag -31.2 and HTR1E agonist 26.1*.
Cc1cccc(-c2nc(C#N)c(NC3CCCCC3)o2)c1 was read as 5HT1a ag -1.1, 5HT1E antag 55.0* and HTR1E agonist -0.4.
`Cc1ccc2[nH]c(=O)c(C(c3nnnn3CC3CCCO3)N3CCCc4ccccc43)cc2c1` (configuration not stated) gave 5HT1a ag -3.1, 5HT1E antag -7.2, HTR1E agonist 0.4, 5-HT1A blocker -3.0, Jurkat viability 8.3 and HEK293 NFkB inh 6.6.
`Cc1ccc2nc3c(cc2c1)CN(Cc1ccco1)C(=NCC1CCCO1)S3` (configuration not stated) gave 5HT1a ag -2.4, 5HT1E antag -8.8, HTR1E agonist 0.7, 5-HT1A blocker 18.3, Jurkat viability -2.4 and HEK293 NFkB inh -8.0.
